Source: ChEMBL document CHEMBL1126644, “Structure-activity relationships in the trans-hexahydroindolo[4,3-ab]phenanthridine ("benzergoline") series. 2. Resolution, absolute configuration, and dopaminergic activity of the selective D1 agonist CY 208-243 and its implication for an "extended rotamer-based dopamine receptor model"” (1993)

Assays:
Bos taurus = species on record: Bos taurus; test: In vitro percent maximal stimulation relative to dopamine (125 uM) in bovine retina; format: functional
Summary of the method: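 Bovine retina adenylate cyclase stimulation, expressed as a percentage of the maximal effect produced by 125 μM dopamine.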

[1] = In vitro potency against adenylate cyclase in bovine retina; format: tissue-based
Summary of the method: (§1)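 Dopamine-sensitive adenylate cyclase assay on bovine retina tissue. Values are means of two to six independent experiments, each run in triplicate.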

Rattus norvegicus [2] = species on record: Rattus norvegicus; test: Tested in vitro for percent maximal inhibition in rat striatal slices (% of control) expressed as change of S2/S1 versus control at 1 uM
Rattus norvegicus [3] = species on record: Rattus norvegicus; test: In vitro potency in rat striatal slices by electrically evoked acetylcholine release; format: functional
Rattus norvegicus [4] = species on record: Rattus norvegicus; test: Tested in vitro for percent maximal inhibition in rat striatal slices (% of control) expressed as change of S2/S1 versus control at 1 uM; remark: listed apart in the source
[5] = Compound was evaluated for in vitro potency against adenylate cyclase in bovine retina; format: tissue-based; summary of the method: as §1

Row | SMILES | Relative to DA (Bos taurus) [%] | pD2 [1] | inhibition at 1 µM (Rattus norvegicus [2]) [%] | pD2 (Rattus norvegicus [3]) | inhibition at 1 µM (Rattus norvegicus [4]) [%] | pD2 [5]
1 | CN1Cc2ccccc2[C@@H]2c3cccc4[nH]cc(c34)C[C@H]21 (stereo in doubt) [listing 1 of 2 here] | 68 |  |  |  |  | 
2 | Oc1ccc([C@@H]2CNCc3ccccc32)cc1O | 86 | 6 | 0 |  |  | 
3 | CN1CCC[C@@H]2c3cccc4[nH]cc(c34)C[C@H]21 | 24 | 5.2 | 30 | 7.5 |  | 
4 | CN1CCc2cccc3c2[C@H]1Cc1ccc(O)c(O)c1-3 [APOMORPHINE] | 38 | 6.2 | 85 | 7.5 |  | 
5 | CN1Cc2ccccc2[C@@H]2c3cccc4[nH]cc(c34)C[C@H]21 (racemic) [listing 1 of 2 here] | 57 |  |  |  | 0 | 
6 | CN1Cc2ccccc2[C@@H]2c3cccc4[nH]cc(c34)C[C@H]21 (racemic) [listing 2 of 2 here] |  | 6.1 |  |  |  | 
7 | CN1Cc2ccccc2[C@@H]2c3cccc4[nH]cc(c34)C[C@H]21 (stereo in doubt; (+)-1) | 0 |  |  |  |  | 
8 | CN1CCC[C@@H]2Cc3c(O)cccc3C[C@H]21 | 14 | 6.15 | 62 | 7.3 |  | 
9 | Oc1cc2c(cc1O)C(c1ccccc1)CNCC2 (centres undefined) [SKF-38393] | 58 | 6.6 | 0 |  |  | 
10 | CN1Cc2ccccc2[C@@H]2c3cccc4[nH]cc(c34)C[C@H]21 (stereo in doubt) [listing 2 of 2 here] |  |  |  |  |  | 6.9
